# Screening results (PubChem BioAssay)
# Only some compounds are listed: those with a hit (about 3.7% of all), similar ones and a draw of the others.
# MT stabilize HCS: microtubule stabilizers in HeLa cells, primary screen, imaging, high-content imaging | % tubulin-high responders, % at 10 µM | HeLa tubulin immunostaining HCS, 24 h; share of cells brighter than vehicle mean+2SD | 200,000 tested, 0.83% active;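 active = plate Z-score above 3 for both tubulin-high and condensed-nucleus cell shares, with cell loss under 80%, at 10 µM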;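 also: anti alpha tubulin signal scored within the nucleus-defined area of each cell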
# ROMK mod: ROMK potassium channel modulators, primary screen, cell-based, thallium flux, MLSMR library | AID 1918, 2009 | Tet-inducible ROMK, thallium flux fluorescence; actives lie on both sides | 130,000 tested, 2% active | B-score at 10 µM;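 active = signal ratio slope over the read window, or its plate-corrected B-score, at least 3 SD from the plate mean, either direction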;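 also: B-score of the F/F0 ratio slope over 7 to 12 s after thallium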
# Target sequence (P48048 whole entry, looked up): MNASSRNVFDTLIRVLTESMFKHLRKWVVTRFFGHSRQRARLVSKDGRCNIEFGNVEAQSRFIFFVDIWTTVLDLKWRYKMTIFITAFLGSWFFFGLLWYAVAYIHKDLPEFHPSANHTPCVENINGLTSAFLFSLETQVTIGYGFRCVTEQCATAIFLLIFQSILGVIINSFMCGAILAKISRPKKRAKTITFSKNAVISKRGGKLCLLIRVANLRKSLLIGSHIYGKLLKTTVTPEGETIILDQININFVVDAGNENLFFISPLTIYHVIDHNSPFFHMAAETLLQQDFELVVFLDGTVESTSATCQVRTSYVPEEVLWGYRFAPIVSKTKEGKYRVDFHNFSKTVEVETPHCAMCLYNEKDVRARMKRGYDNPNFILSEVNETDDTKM
# bCat nuc transl: modulators of beta-catenin nuclear translocation, primary screen, imaging, HeLa cells, immunofluorescence, high-content; nuclear translocation activity, % at 5 µM; 190,000 tested, 0.3% active; AID 1665, 2009;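 active = nuclear translocation activity above 50% at 5 µM, with a well cell count of 50 or more; inconclusive = wells under 50 cells across six images, flagged as toxic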;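 also: per-cell ratio of nuclear to cytoplasmic median beta-catenin stain intensity; plate controls were DMSO negative control for no effect and GSK-3 inhibitor IX positive control for full effect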
#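 Test system: human HeLa cells, endogenous beta-catenin. Times: 24 h compound exposure, 37°C. Measured by: beta-catenin immunofluorescence imaging with DAPI.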
# KCC2 mod: KCC2 cotransporter modulators, thallium flux, primary screen, cell-based, HEK293 KCC2, FluoZin-2 fluorescence, MLSMR; Solute carrier family 12 member 5 (Homo sapiens), Q9H2X9; KCC2 cells, thallium flux FluoZin-2 fluorescence; B-score of Tl+ flux slope (higher = more flux/activation; lower = inhibition) at 10 µM; 190,000 tested, 2.2% active;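 active = thallium flux slope and its plate-corrected score both differing from the plate sample mean at a set confidence after two filtering rounds, in either direction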;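 also: slope of fluorescence scaled to starting intensity during 10 to 20 s after thallium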
# DTT redox prof: compounds producing H2O2 with reducing agent – biochemical, NIH compound library profiling, artefact control for MLSCN library redox annotation, primary screen; 200,000 tested, 0.03% active; DTT-dependent redox cycling H2O2, phenol red/HRP absorbance; 100% = 100 µM peroxide control, 0% = buffer; activation, % at 10 µM;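 active = activation of at least 50% relative to the plate's high and low controls in the primary single-dose screen; inactive = activation below 50%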;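 also: compound incubated with DTT at 0.8 mM final as the reducing agent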
# ROMK hit retest: ROMK channel modulator hit retest, confirmation, cell-based, thallium flux, duplicate, resupplied hits. shares compounds with ROMK mod. fluorescence ratio; stronger effect = lower value. normalized thallium flux (F/F0 slope) at 10 µM. 3,000 tested, 54% active;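 active = Flux at 10 µM at least 3 SD below or above vehicle control mean in one or both replicates; inconclusive = no clear call, values can overlap the other calls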
# * hit, by the source's call; i = inactive; ? = inconclusive; . = no result shown.
SMILES,MT stabilize HCS,ROMK mod,bCat nuc transl,KCC2 mod,DTT redox prof,ROMK hit retest
N#CC1=C(N)N(c2ncn[nH]2)C2=C(C(=O)CCC2)C1c1ccc(F)cc1 (stereo not drawn),3.8,.,0.3,1.05,-0.2,.
CCc1ccc(/C=C2/SC(N3CCOCC3)=NC2=O)cc1,.,.,0.0,-1.16,.,.
O=C(O)c1cc(N2N=C(C(F)(F)F)/C(=C/C=C/c3ccco3)C2=O)ccc1Cl,1.3,-5.27*,-0.6,-1.38,-1.1,0.049*
CC(=O)c1ccc(O)c(CO)c1,1.6,0.575,-5.7,-0.224,-0.8,0.0858
COc1cc(S(=O)(=O)Nc2ccccc2C)ccc1Cl,5.4,.,-1.4,.,1.8,0.0734
CCn1ncc(Cl)c1C(=O)Nc1cc([N+](=O)[O-])ccc1OC,1.8,-0.0734,.,1.4,-0.3,.
CSc1nc2sc3c(c2c(=O)n1CC(C)C)CC(C)(C)OC3,.,.,-1.3,-0.85,.,.
COc1ccc(CNC(=O)C/C(C)=N/NC(=O)COc2cccc(C)c2)cc1,1.2,.,-2.8,.,-0.7,.
O=C(c1cccc(S(=O)(=O)Nc2cccc(C(F)(F)F)c2)c1)N1CCOCC1,.,.,0.3,0.887,.,.
Cc1ccc(NC(=S)N(CCCN2CCCC2)Cc2cccn2Cc2ccc(Cl)cc2)cc1C,1.9,-2.8*,1.6,0,-0.8,0.062*
O=[n+]1c2c(n([O-])c3cc(F)c(N4CCCC4)cc31)CCCC2,2.8,-6.33*,-2.0,.,-1.2,0.0433*
Oc1c(Br)cc(Cl)cc1C=Nc1ccccc1Br,3.0,3.5*,.,0.0301,0.8,?
Cc1ccc(C(=O)NC(=S)N2CCN(c3ccccc3F)CC2)cc1,3.5,3.42*,.,.,-0.3,0.101*
O=C(NCCN1CCOCC1)c1ccccc1[N+](=O)[O-],3.2,3.05*,2.0,.,-6.0,0.0889
N#CCCn1nc(-c2ccc([N+](=O)[O-])cc2)cc1Nc1ccccc1NC(=O)C(F)(F)F,2.4,.,1.9,-0.565,0.3,.
O=C(NC(=S)Nn1cnc2c(cnn2-c2ccccc2)c1=O)c1ccccc1,4.9,.,-1.9,-1.35,0.3,.
Cc1ccc(NC(=S)N(Cc2ccco2)C2CCN(C(C)C)CC2)cc1,2.4,-1.42,-2.9,0.0105,-0.1,.
CN1CCN(CC(O)(c2ccc(Cl)cc2)c2ccc(Cl)cc2)CC1,5.2,0.422,-2.0,0.366,-2.8,.
Cc1c(C(=O)C(=O)N2CCN(C)CC2)c2ccccc2n1C,2.4,-0.0745,-4.6,0.453,-0.1,.
COc1ccc(C=O)cc1Cn1ccnc1C,1.4,-7.22*,0.9,0.00458,-0.2,0.0787
Cc1ccc(NC(=O)c2noc(C(C)C)c2[N+](=O)[O-])cc1,5.2,-2.26,-0.5,0.447,1.3,.
Cc1nc(-c2ccccc2)sc1-c1nc(-c2ccncc2)ncc1S(=O)(=O)c1ccccc1,8.0,1.35,-3.1,.,-1.3,.
c1ccc(OCCn2cnc3ccccc32)cc1,3.5,-2.17*,1.3,.,5.7,0.0667*
COc1ccc(NC(=O)CSc2nnc(-c3ccncc3)n2C)cc1,2.2,.,.,0.498,-1.0,.
Cc1cc(/C=N/NC(N)=S)c(C)n1-c1ccc(Cl)cc1,3.3,1.7*,0.2,0.355,-0.1,0.091
SMILES,MT stabilize HCS,ROMK mod,bCat nuc transl,KCC2 mod,DTT redox prof,ROMK hit retest
O=c1c2ccccc2[nH]c(=S)n1CCCN1CCOCC1,2.5,-0.3,-3.9,0.902,0.2,.
CCCOc1ccc2c(C)c(CC(=O)OC)c(=O)oc2c1,2.2,-1,.,0.172,0.7,.
CC12CCC(C/C1=N\OC(=O)c1c(F)cccc1F)C2(C)C (stereo not drawn),.,.,0.3,-0.00651,.,.
CCc1nnc(NC(=O)c2ccc3nc(CC)c(CC)nc3c2)s1,2.7,0.426,-3.2,-0.234,6.9,.
CCn1cc(C(=O)OCC(=O)N(C)Cc2ccccc2)c(=O)c2ccc(C)nc21,2.6,2.93*,.,0.304,0.1,0.0781
Cc1ccnc(NC(=O)CCC(=O)N(CC(=O)NC2CCCCC2)Cc2cccs2)c1,4.6,-0.28,-0.7,0.472,-0.2,0.0767
CCn1c(=O)[nH]c(=O)c2c(N)c(C(=O)c3ccccc3OC)sc21,3.6,3.7*,-1.9,0.73,0.2,0.0953
O=C(c1ccc([N+](=O)[O-])cc1)N1CCSC1c1ccc(Cl)cc1 (stereo not drawn),3.8,-3.35*,-1.8,-0.398,-0.4,?
COc1ccc(C(=O)NN(C)c2nc(C(F)(F)F)nc3ccccc23)cc1,8.0,3.47*,158.2*,-1.34,-0.2,0.0784
COc1ccc(-c2c[n+](CC(=O)OC3CC(C)CCC3C(C)C)c3n2CCC3)cc1 (stereo not drawn),3.6,.,-3.0,-0.0232,0.3,0.0507*
COc1cc(N2CCCC2)c(OC)cc1/C=c1/sc2nc3ccccc3n2c1=O,25.7,-2.52,26.3,-2.4,-1.3,0.0507*
O=C(CCC1N=C2c3ccccc3N=C(SCc3ccc(F)cc3)N2C1=O)NCc1ccco1 (stereo not drawn),3.4,-0.813,.,-0.352,2.8,.
N#Cc1ccc(/C=C/C(=O)c2cccnc2)cc1,5.3,-3.33*,-2.1,-1.13,-1.5,0.0453*
N#Cc1cc2cc3ccccc3nc2n2c(=O)c3ccccc3nc12,3.1,.,2.3,i,-0.2,0.0563*
S=c1[nH]nc(-c2ccccc2)c2ccccc12,2.4,0.105,1.1,.,0.2,.
O=C(/C=C/c1ccccc1[N+](=O)[O-])N1CCN(c2ccccc2F)CC1,2.4,0.534,-0.3,-1.55,0.4,.
COC(=O)C1=C(C)Nc2nc(SCc3ccccc3)[nH]c(=O)c2C1c1cccs1 (stereo not drawn),3.8,0.0381,1.6,0.669,-0.3,.
O=C(Nc1ccccc1N1CCCC1)c1ccco1,2.7,.,-1.8,-0.00596,2.2,.
O=C(CCC1N=C2c3ccccc3N=C(SCc3ccc(Cl)cc3)N2C1=O)NCc1ccco1 (stereo not drawn),3.8,-4.15*,1.6,.,-1.1,0.0612*
CC(=C/c1ccccc1)/C=C1/SC(N2CCOCC2)=NC1=O,1.8,.,-1.2,-2.24,0.6,0.0535*
O=C(/C=C/c1cn(-c2ccccc2)nc1-c1cccnc1)N1CCCC1,3.9,-0.161,-1.4,-2.81,0.2,.
COc1cccc(Oc2c(C)oc3c(CN4CCCC4)c(O)ccc3c2=O)c1,.,.,1.3,-0.781,.,.
Cc1ccc(-c2csc(/C(C#N)=C(\O)CCl)n2)cc1,2.5,-3.32*,0.6,-2.89,1.4,?
